We go through twelve molecules from ChEMBL document CHEMBL1124970, “New leupeptin analogues: synthesis and inhibition data” (J Med Chem, 1990).

Molecules are shown by their SMILES. Where a SMILES comes first, the peptide text is derived from it. [ ]: non-standard residue; d: D form. The star is where a group is joined. Orn = NCCC[C@H](N)C(=O)O; Cbz = O=C(OCc1ccccc1)*

For orientation: IC50 means the concentration that gives 50% inhibition.

In experiment [1] the target is T1, Serine protease 1 (Homo sapiens, UniProt P07477). Put plainly: Evaluated for the inhibition of trypsin. The method in brief: (§1)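 Trypsin (0.01 g/L stock in 0.001 N HCl) in 0.046 M Tris with 0.0115 M CaCl2, pH 8.1, inhibitor in 1% DMSO/water, 37 °C. Tosyl-L-arginine methyl ester (0.01 M stock) added, 2 min incubation, A247 change read over 10 min. Each inhibitor level run four times, five or more levels; IC50 from % inhibition plotted against log concentration.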
T1 sequence (P07477 whole entry): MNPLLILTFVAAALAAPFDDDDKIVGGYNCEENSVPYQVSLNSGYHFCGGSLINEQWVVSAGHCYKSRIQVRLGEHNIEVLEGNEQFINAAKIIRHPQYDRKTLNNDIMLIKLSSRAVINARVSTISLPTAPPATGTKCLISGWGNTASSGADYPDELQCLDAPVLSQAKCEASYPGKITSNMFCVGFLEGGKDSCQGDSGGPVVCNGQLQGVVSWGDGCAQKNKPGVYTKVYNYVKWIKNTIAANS

A further experiment concerns the target Kallikrein-1 (Homo sapiens, UniProt P06870). The experiment is described as follows: Inhibition of Kallikrein proteolytic enzyme. In a few lines: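 Human urinary kallikrein (0.3 units/mL stock) at 37 °C in 0.46 M Tris pH 8.0 containing 0.0115 M NaCl, inhibitor in 1% DMSO/water. Benzoylarginine ethyl ester (0.5 mM stock) substrate, 2 min incubation, absorbance change at 253 nm over 10 min. Quadruplicate measurements at ≥5 inhibitor concentrations; IC50 read from % inhibition vs log inhibitor concentration.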

In experiment [2] the target is T2, Plasminogen (Rattus norvegicus, UniProt Q01177). Put plainly: Inhibition of plasmin. In a few lines:
(§2)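 Plasmin (0.25 casein units/mL stock, in 50% glycerol/2 mM HCl with 5 g/L carbowax) in 0.5 M Tris pH 8.0 with 0.12 M NaCl, inhibitor added in 1% DMSO/water, 37 °C. D-Val-Leu-Lys p-nitroanilide (3.35 mM stock) added, 1 min incubation, then A405 change followed over 10 min. Four runs at ≥5 inhibitor concentrations; % inhibition vs log[I] gives IC50.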

In experiment [3] the target is T1, Serine protease 1. Put plainly: Evaluated for the inhibition of trypsin.(no inhibition at 400 uM). In a few lines:
as §1

In experiment [4] the target is T2, Plasminogen. The experiment is described as follows: Evaluated for the inhibition of plasmin.(no inhibition at 400 uM). In a few lines: as §2
Experiment [5] addresses T2, Plasminogen. The experiment is described as follows: Evaluated for the inhibition of plasmin.( no inhibition at 400 uM). The method in brief: as §2

Sequence of Kallikrein-1 (P06870 whole entry): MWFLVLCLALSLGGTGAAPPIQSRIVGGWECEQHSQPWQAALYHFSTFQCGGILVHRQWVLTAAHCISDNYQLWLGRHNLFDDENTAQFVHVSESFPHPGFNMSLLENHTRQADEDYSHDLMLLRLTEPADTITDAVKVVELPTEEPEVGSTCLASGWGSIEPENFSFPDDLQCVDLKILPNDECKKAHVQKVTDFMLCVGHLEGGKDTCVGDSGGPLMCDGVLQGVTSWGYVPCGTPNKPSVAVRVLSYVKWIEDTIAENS
T2 sequence (Q01177 97-581 limits assumed): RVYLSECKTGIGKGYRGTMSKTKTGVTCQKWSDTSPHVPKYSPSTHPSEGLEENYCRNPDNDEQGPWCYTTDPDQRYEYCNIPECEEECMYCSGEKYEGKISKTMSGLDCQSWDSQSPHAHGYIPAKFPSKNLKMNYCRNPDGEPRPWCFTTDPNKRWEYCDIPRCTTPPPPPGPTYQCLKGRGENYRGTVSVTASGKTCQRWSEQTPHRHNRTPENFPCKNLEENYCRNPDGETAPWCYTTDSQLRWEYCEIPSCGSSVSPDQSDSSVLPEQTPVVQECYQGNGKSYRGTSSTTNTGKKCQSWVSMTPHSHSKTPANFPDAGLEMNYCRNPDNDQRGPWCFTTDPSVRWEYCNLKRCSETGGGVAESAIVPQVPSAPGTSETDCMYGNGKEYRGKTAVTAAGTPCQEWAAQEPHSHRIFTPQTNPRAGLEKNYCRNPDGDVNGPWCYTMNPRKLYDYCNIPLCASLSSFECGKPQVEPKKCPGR
T2 sequence (Q01177 582-812 limits assumed): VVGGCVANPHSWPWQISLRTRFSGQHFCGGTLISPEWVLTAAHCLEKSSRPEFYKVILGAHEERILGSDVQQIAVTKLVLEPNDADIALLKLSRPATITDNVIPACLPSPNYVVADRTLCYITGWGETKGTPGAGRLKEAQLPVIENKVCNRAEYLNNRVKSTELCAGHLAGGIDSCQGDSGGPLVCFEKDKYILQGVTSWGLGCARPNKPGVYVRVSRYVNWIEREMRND

As for `CC(C)C[C@H](NC(=O)OCc1ccccc1)C(=O)N[C@@H](CC(C)C)C(=O)N[C@H](C=O)CCCN=C(N)N`, the results for the IC50 at Serine protease 1 [1], at Kallikrein-1 and on Plasminogen [2] were 164 µM, 36 µM and 128 µM, respectively.

For `CC(C)C[C@H](NC(=O)OCc1ccccc1)C(=O)N[C@@H](CC(C)C)C(=O)N[C@H](C=O)CCCCN` (Cbz-Leu-Leu-Lys-aldehyde), the IC50 against Serine protease 1 [1] worked out at 196 µM; on Kallikrein-1, 19 µM; at Plasminogen [2], 184 µM.

For the molecule `CC(C)C[C@H](NC(=O)OCc1ccccc1)C(=O)N[C@@H](CC(C)C)C(=O)N[C@H](C=O)CCCN` (Cbz-Leu-Leu-[Orn]-aldehyde), the values for the 50% inhibitory concentration (IC50) at Kallikrein-1, against Serine protease 1 [3] and at Plasminogen [4] were 29.3 µM, above 400 µM and above 400 µM, respectively.

Turning to `CC(C)C[C@H](NC(=O)OCc1ccccc1)C(=O)N[C@@H](Cc1ccccc1)C(=O)N[C@H](C=O)CCCN=C(N)N` (Cbz-Leu-Phe-Arg-aldehyde), the results for the concentration for half-maximal inhibition (IC50) against Serine protease 1 [1], at Kallikrein-1 and against Plasminogen [2] were 107 µM, 33.3 µM and 79.9 µM, respectively.

Consider `CC(C)C[C@H](NC(=O)OCc1ccccc1)C(=O)N[C@@H](Cc1ccccc1)C(=O)N[C@H](C=O)CCCCN` (Cbz-Leu-Phe-Lys-aldehyde), for which the half-maximal inhibitory concentration (IC50) on Kallikrein-1 was 20.3 µM; against Plasminogen [2], 47 µM; on Serine protease 1 [3], above 400 µM.

For the molecule `CC(C)C[C@H](NC(=O)OCc1ccccc1)C(=O)N[C@@H](Cc1ccccc1)C(=O)N[C@H](C=O)CCCN` (Cbz-Leu-Phe-[Orn]-aldehyde), the half-inhibitory concentration (IC50) on Plasminogen [5] is above 400 µM; on Kallikrein-1, 82.4 µM; against Serine protease 1 [3], above 400 µM.

For `CC(C)C[C@H](NC(=O)OCc1ccccc1)C(=O)N[C@H](C(=O)N[C@H](C=O)CCCN=C(N)N)C(C)C` (Cbz-Leu-Val-Arg-aldehyde), the IC50 against Serine protease 1 [1] was determined as 81.4 µM; against Kallikrein-1, 11.2 µM; on Plasminogen [2], 10.2 µM.

`CC(C)C[C@H](NC(=O)OCc1ccccc1)C(=O)N[C@H](C(=O)N[C@H](C=O)CCCCN)C(C)C` (Cbz-Leu-Val-Lys-aldehyde): the IC50 against Kallikrein-1 was 14.8 µM; against Plasminogen [2], 18.5 µM; at Serine protease 1 [3], above 400 µM.

Turning to `CC(C)C[C@H](NC(=O)OCc1ccccc1)C(=O)N[C@H](C(=O)N[C@H](C=O)CCCN)C(C)C` (Cbz-Leu-Val-[Orn]-aldehyde), the IC50 at Kallikrein-1 was 53.8 µM; against Plasminogen [2] it was 432 µM; against Serine protease 1 [3], above 400 µM.

For the molecule `CC(C)C[C@H](NC(=O)[C@H](Cc1ccccc1)NC(=O)OCc1ccccc1)C(=O)N[C@H](C=O)CCCN=C(N)N` (Cbz-Phe-Leu-Arg-aldehyde), the results for the half-inhibitory concentration (IC50) against Serine protease 1 [1], on Kallikrein-1 and on Plasminogen [2] were 45.9 µM, 25.7 µM and 10.2 µM, respectively.

As to `CC(C)C[C@H](NC(=O)[C@H](Cc1ccccc1)NC(=O)OCc1ccccc1)C(=O)N[C@H](C=O)CCCCN` (Cbz-Phe-Leu-Lys-aldehyde), the IC50 against Kallikrein-1 was 25.6 µM; at Plasminogen [2], 8.9 µM; against Serine protease 1 [3], above 400 µM.

On to `CC(C)C[C@H](NC(=O)[C@H](Cc1ccccc1)NC(=O)OCc1ccccc1)C(=O)N[C@H](C=O)CCCN` (Cbz-Phe-Leu-[Orn]-aldehyde), for which the concentration for half-maximal inhibition (IC50) is 112 µM at Kallikrein-1, 242 µM against Plasminogen [2] and above 400 µM against Serine protease 1 [3].
